In ChEMBL document CHEMBL2406994, “Novel triple reuptake inhibitors with low risk of CAD associated liabilities: design, synthesis and biological activities of 4-[(1S)-1-(3,4-dichlorophenyl)-2-methoxyethyl]piperidine and related compounds” (Bioorg Med Chem, 2013):
Activity calls are given as the source filed them. The rule behind the calls is not given here.

Columns and labels:
Mus musculus [1] = assay: Antidepressant activity in ICR mouse assessed as DA level at 10 mg/kg, po after 120 mins by microdialysis relative to control; format: functional
Procedure, shortened: (§1)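 Male 6-week-old ICR mice; probe implanted stereotaxically into medial prefrontal cortex under pentobarbital, 1 day recovery. Perfusion with Ringer at 2 µL/min; after ≥120 min stabilisation, dialysate collected every 20 min. Baseline from mean of three stable samples. Drug in water given orally at 10 mL/kg; collection continued 120 min. 5-HT, NE and DA measured by HPLC with electrochemical detection.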

Mus musculus [2] = assay: Antidepressant activity in ICR mouse assessed as NE level at 10 mg/kg, po after 120 mins by microdialysis relative to control; format: functional; procedure, shortened: as §1
Mus musculus [3] = assay: Antidepressant activity in ICR mouse assessed as 5-HT level at 10 mg/kg, po after 120 mins by microdialysis relative to control; format: functional; procedure, shortened: as §1
Mus musculus [4] = assay: Ex vivo receptor occupancy of DAT in po dosed ICR mouse after 1 hr in presence of [3H]-WIN35428; format: functional, organism-based
Procedure, shortened: (§2)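 Oral dosing in mice; 1 h later, frontal cortex and striatum dissected. Unwashed homogenate incubated with [³H]-citalopram (25 nM, SERT), [³H]-nisoxetine (25 nM, NET) or [³H]-WIN35428 (50 nM, DAT). Occupancy taken as percent inhibition of specific binding.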

Mus musculus [5] = assay: Ex vivo receptor occupancy of NET in po dosed ICR mouse after 1 hr in presence of [3H]-nisoxetine; format: functional, organism-based; procedure, shortened: as §2
Mus musculus [6] = assay: Ex vivo receptor occupancy of SERT in po dosed ICR mouse after 1 hr in presence of [3H]-citalopram; format: functional, organism-based; procedure, shortened: as §2
Mus musculus [7] = assay: Antidepressant activity in ICR mouse assessed as reduction in immobility rate at 10 mg/kg, po after 60 mins by tail suspension test; format: functional, organism-based; design: dose 10 mg/kg
Procedure, shortened: (§3)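 Male 7-week-old ICR mice, n = 11/group. Drug or vehicle (distilled water) given orally at 10 mL/kg; test run 60 min later. Mice hung by the tail from a strain-gauge hook, and immobility scored from load variation over a 10 min test. Average immobility ratio (%) per group; significance by parametric Williams' test, P < .025.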

Mus musculus [8] = assay: Antidepressant activity in po dosed ICR mouse assessed as immobility rate after 60 mins by tail suspension test; format: functional, organism-based; procedure, shortened: as §3
Mus musculus [9] = assay: Antidepressant activity in orally dosed ICR mouse after 60 mins by tail suspension test; format: functional; details: po, 1 h, read-out: MED; procedure, shortened: as §3
hERG (KCNH2) = hERG (KCNH2) (Homo sapiens, UniProt Q12809); assay: Inhibition of human ERG channel at 10 uM by ionworks assay relative to control
Chain of hERG (KCNH2) (Q12809 whole entry): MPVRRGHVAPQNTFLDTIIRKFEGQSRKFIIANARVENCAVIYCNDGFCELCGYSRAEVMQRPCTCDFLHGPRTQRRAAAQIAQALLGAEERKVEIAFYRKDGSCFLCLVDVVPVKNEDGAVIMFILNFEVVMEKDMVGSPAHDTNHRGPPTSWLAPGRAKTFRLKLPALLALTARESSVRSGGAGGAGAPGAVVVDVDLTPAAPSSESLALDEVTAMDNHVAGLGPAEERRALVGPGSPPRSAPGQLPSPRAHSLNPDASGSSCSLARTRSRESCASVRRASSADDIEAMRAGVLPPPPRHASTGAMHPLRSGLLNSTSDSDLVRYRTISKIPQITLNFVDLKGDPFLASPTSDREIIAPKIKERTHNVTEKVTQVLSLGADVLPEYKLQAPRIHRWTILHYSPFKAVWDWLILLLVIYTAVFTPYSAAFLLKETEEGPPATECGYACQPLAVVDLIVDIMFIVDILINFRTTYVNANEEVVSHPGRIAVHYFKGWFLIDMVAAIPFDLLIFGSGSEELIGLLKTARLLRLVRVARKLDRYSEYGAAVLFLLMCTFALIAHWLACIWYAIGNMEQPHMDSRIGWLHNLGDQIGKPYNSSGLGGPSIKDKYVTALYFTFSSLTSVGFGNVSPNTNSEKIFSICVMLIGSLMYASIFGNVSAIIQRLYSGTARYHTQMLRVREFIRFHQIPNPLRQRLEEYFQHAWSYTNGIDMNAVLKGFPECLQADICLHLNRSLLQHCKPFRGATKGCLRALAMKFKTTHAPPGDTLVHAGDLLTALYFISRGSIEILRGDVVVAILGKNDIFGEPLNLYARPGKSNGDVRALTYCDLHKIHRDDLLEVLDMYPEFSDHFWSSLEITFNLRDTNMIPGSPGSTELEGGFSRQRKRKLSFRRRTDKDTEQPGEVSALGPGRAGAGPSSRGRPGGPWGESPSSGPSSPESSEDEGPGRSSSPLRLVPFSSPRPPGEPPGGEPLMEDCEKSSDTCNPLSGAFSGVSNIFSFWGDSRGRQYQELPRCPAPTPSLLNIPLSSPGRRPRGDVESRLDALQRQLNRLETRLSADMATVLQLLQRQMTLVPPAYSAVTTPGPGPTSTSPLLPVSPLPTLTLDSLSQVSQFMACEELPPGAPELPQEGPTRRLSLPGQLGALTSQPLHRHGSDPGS
Procedure, shortened: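 hERG current measured on IonWorks Quattro with test compound at 10 µM. Expressed as % inhibition.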

CYP2D6 = CYP2D6 (Homo sapiens, UniProt P10635); assay: Inhibition of CYP2D6 (unknown origin) assessed as 1'-hydroxybufuralol production at 10 uM after 20 mins by LC/MS/MS analysis relative to control; format: ADME; details: probe bufuralol (measured as 1'-hydroxybufuralol production)
Chain of CYP2D6 (P10635 whole entry): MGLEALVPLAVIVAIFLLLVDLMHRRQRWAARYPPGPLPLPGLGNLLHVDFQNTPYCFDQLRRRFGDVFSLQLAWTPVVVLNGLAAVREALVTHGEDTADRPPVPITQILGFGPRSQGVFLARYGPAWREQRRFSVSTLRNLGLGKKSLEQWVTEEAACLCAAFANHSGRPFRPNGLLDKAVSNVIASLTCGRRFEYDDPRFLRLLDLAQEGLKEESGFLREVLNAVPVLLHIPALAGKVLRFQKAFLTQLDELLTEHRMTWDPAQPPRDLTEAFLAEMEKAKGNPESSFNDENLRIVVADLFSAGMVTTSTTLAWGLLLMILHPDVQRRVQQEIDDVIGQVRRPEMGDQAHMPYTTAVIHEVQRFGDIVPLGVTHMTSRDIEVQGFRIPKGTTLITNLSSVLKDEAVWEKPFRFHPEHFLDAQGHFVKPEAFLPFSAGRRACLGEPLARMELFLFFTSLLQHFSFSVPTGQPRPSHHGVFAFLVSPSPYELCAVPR
Procedure, shortened: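 10 µmol/L bufuralol incubated with 2 nmol/L CYP2D6 from insect cells expressing the enzyme, with 10 µmol/L test compound, for 20 min at 37 °C. 1'-hydroxybufuralol quantified by LC/MS/MS. Expressed as % inhibition.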

[10] = target: Sodium-dependent dopamine transporter (Homo sapiens, UniProt Q01959); assay: Displacement of [3H]-dopamine from human DAT expressed in CHO cells by TopCounting analysis; format: cell-based
Chain of Sodium-dependent dopamine transporter (Q01959 whole entry): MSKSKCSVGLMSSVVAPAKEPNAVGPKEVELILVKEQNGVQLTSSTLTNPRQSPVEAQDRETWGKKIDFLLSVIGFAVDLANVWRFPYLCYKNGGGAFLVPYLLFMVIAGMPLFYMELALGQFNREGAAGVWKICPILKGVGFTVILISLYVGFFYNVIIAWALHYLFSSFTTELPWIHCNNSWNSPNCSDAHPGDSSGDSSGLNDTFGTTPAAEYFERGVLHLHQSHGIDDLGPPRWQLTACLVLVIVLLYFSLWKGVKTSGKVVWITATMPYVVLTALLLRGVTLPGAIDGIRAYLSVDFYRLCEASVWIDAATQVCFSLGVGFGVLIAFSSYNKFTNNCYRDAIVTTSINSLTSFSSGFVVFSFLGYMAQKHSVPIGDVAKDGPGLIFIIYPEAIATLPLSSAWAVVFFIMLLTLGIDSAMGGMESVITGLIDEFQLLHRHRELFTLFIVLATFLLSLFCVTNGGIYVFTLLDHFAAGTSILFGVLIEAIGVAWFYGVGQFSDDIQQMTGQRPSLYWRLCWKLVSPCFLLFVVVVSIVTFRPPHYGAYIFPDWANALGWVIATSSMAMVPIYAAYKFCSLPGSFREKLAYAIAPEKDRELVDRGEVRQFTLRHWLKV
Procedure, shortened: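 CHO cells stably expressing human DAT, plated overnight at 3 × 10⁵ cells/mL in HEPES-buffered saline with 0.5% BSA. Compound added, then [³H]-dopamine (200 nM diluted stock) with cold dopamine. Uptake for 60 min, two PBS washes, scintillation counting. Activity relative to 100 µM nomifensine as 100%. IC50 and 95% CI from n = 2.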

[11] = target: Sodium-dependent noradrenaline transporter (Homo sapiens, UniProt P23975); assay: Displacement of [3H]-norepinephrine from human NET expressed in CHO cells by TopCounting analysis; format: cell-based
Chain of Sodium-dependent noradrenaline transporter (P23975 whole entry): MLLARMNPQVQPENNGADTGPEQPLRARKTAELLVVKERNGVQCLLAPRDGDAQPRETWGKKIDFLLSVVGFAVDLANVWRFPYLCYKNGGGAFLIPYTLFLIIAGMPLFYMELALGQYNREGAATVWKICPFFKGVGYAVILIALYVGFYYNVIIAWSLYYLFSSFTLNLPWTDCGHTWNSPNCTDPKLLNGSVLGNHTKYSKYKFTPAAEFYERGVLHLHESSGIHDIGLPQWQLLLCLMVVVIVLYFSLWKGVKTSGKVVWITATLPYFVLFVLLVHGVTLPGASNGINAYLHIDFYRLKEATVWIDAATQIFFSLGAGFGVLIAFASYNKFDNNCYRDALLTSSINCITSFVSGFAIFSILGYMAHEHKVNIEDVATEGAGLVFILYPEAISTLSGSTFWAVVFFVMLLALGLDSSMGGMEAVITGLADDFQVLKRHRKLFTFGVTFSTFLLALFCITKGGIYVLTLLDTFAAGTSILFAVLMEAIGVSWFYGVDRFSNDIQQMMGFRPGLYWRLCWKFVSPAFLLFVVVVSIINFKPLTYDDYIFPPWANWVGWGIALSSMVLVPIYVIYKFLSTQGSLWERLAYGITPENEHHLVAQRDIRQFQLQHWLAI
Procedure, shortened: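 CHO cells stably expressing human NET, plated overnight at 3 × 10⁵ cells/mL in HEPES-buffered saline with 0.5% BSA. Compound added, then [³H]-norepinephrine (200 nM diluted stock). Uptake stopped at 45 min with two PBS washes, then scintillation counting. IC50 and 95% CI from n = 2.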

[12] = target: Sodium-dependent serotonin transporter (Homo sapiens, UniProt P31645); assay: Displacement of [3H]-hydroxytryptamine from human SERT expressed in CHO cells by TopCounting analysis; format: cell-based
Chain of Sodium-dependent serotonin transporter (P31645 whole entry): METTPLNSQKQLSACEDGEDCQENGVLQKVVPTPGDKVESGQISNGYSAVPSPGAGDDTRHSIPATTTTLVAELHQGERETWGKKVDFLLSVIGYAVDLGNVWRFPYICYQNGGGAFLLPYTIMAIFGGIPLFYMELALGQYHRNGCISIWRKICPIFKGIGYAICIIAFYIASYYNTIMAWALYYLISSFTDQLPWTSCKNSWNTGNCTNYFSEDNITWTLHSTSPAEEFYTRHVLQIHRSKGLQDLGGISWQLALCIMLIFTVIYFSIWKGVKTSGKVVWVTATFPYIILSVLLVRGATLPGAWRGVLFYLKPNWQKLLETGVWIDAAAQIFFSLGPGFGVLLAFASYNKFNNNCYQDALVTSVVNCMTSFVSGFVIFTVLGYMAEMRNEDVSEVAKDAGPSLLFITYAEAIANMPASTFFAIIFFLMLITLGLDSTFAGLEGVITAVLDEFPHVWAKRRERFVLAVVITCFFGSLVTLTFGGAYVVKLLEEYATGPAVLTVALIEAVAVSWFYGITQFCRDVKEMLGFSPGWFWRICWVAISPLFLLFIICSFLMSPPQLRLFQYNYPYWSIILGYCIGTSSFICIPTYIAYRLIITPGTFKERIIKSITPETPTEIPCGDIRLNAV
Procedure, shortened: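 CHO cells stably expressing human SERT, plated overnight at 3 × 10⁵ cells/mL in HEPES-buffered saline with 0.5% BSA. Compound added, then [³H]-5-HT (200 nM diluted stock). Uptake stopped at 20 min with two PBS washes, then scintillation counting. Activity relative to 10 µM paroxetine.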

| SMILES | Activity (Mus musculus [1]) | Activity (Mus musculus [2]) | Activity (Mus musculus [3]) | Activity (Mus musculus [4]) | Activity (Mus musculus [5]) | Activity (Mus musculus [6]) | Activity (Mus musculus [7]) | Activity (Mus musculus [8]) | minimal effective dose (Mus musculus [9]) | inhibition at 10 µM (hERG (KCNH2)) | inhibition at 20 min, 10 µM (CYP2D6) | IC50 [10] | IC50 [11] | IC50 [12] |
| --- | --- | --- | --- | --- | --- | --- | --- | --- | --- | --- | --- | --- | --- | --- |
| COC[C@H](c1ccc(Cl)c(Cl)c1)C1CCNCC1.Cl | 270% | 400% | 180% | Dose-dependent effect | Dose-dependent effect | Dose-dependent effect | Active | Dose-dependent effect | 10 mg/kg | 48% | 14% | 0.18 µM | 0.015 µM | 0.13 µM |
| COC[C@@H](c1ccc(Cl)c(Cl)c1)C1CCNCC1.Cl |  |  |  |  |  |  |  |  | 10 mg/kg | 46% | 13% | 0.47 µM | 0.021 µM | 0.0057 µM |
| CSCC(c1ccc(Cl)c(Cl)c1)C1CCNCC1.Cl (racemic) |  |  |  |  |  |  |  |  | 30 mg/kg | 73% | 32% | 0.079 µM | 0.0093 µM | 0.0091 µM |
| CCSCC(c1ccc(Cl)c(Cl)c1)C1CCNCC1 (racemic) |  |  |  |  |  |  |  |  |  | 94% | 55% | 0.072 µM | 0.0087 µM | 0.0092 µM |
| CS(=O)(=O)CC(c1ccc(Cl)c(Cl)c1)C1CCNCC1 (racemic) |  |  |  |  |  |  |  |  |  | 9% | 3.9% | 2.2 µM | 0.2 µM | 0.34 µM |
| COC(=O)C(c1ccc(Cl)c(Cl)c1)C1CCNCC1 (racemic) |  |  |  |  |  |  |  |  |  | 56% | 13% | 0.22 µM | 0.018 µM | 0.0052 µM |
| CCOC(=O)C(c1ccc(Cl)c(Cl)c1)C1CCNCC1 (racemic) |  |  |  |  |  |  |  |  |  | 110% | 38% | 0.097 µM | 0.012 µM | 0.0093 µM |
| CC(=O)C(c1ccc(Cl)c(Cl)c1)C1CCNCC1.Cl (racemic) |  |  |  |  |  |  |  |  | 30 mg/kg | 40% | 11% | 0.18 µM | 0.044 µM | 0.021 µM |
| CCC(=O)C(c1ccc(Cl)c(Cl)c1)C1CCNCC1 (racemic) |  |  |  |  |  |  |  |  |  | 51% | 6.1% | 0.1 µM | 0.028 µM | 0.018 µM |
| CCCC(=O)C(c1ccc(Cl)c(Cl)c1)C1CCNCC1 (racemic) |  |  |  |  |  |  |  |  |  | 72% | 20% | 0.026 µM | 0.022 µM | 0.037 µM |
| COCC(c1ccc2ccccc2c1)C1CCNCC1 (racemic) |  |  |  |  |  |  |  |  |  | 38% | 22% | 1.1 µM | 0.036 µM | 0.0021 µM |
| COCC(c1cccc(Cl)c1)C1CCNCC1 (racemic) |  |  |  |  |  |  |  |  |  | 23% | 2% | 2.6 µM | 0.098 µM | 0.18 µM |
| COCC(c1ccc(Cl)cc1)C1CCNCC1 (racemic) |  |  |  |  |  |  |  |  |  | 22% | -2.8% | 1.7 µM | 0.13 µM | 0.12 µM |
| COCC(c1ccc(F)c(Cl)c1)C1CCNCC1 (racemic) |  |  |  |  |  |  |  |  |  | 24% | -18% | 0.58 µM | 0.07 µM | 0.032 µM |
| CC(c1ccc(Cl)c(Cl)c1)C1CCNCC1.Cl (racemic) |  |  |  |  |  |  |  |  | 3 mg/kg | 72% | 27% | 0.16 µM | 0.025 µM | 0.012 µM |
| OCC(c1ccc(Cl)c(Cl)c1)C1CCNCC1 (racemic) |  |  |  |  |  |  |  |  |  | 12% | -1.5% | 2.4 µM | 0.11 µM | 0.079 µM |
| COCC(c1ccc(Cl)c(Cl)c1)C1CCNCC1.Cl (racemic) |  |  |  |  |  |  |  |  | 3 mg/kg | 42% | 5.7% | 0.19 µM | 0.014 µM | 0.011 µM |
| CCOCC(c1ccc(Cl)c(Cl)c1)C1CCNCC1.Cl (racemic) |  |  |  |  |  |  |  |  | 3 mg/kg | 89% | 44% | 0.17 µM | 0.028 µM | 0.016 µM |
